Results published in ChEMBL document CHEMBL5154773, “Development of Sulfamoylated 4-(1-Phenyl-1H-1,2,3-triazol-4-yl)phenol Derivatives as Potent Steroid Sulfatase Inhibitors for Efficient Treatment of Breast Cancer” (J Med Chem, 2022).
Active and inactive are the calls of the source. The calls are words filed in the database; no cut-off is given here.

How the values were obtained:
[1] = Toxicity in BALB/c mouse allografted with mouse 67NR cells assessed as effect on erythrocyte count at 50 mg/kg, po for 5 days a week; type: organism-based; settings: in vivo, 168 h, time 1 weeks
Mus musculus = assay: In vivo inhibition of STS in BALB/c mouse allografted with mouse 67NR cells assessed as reduction in estradiol level in plasma at 50 mg/kg, po administered 5 days a week by ELISA; type: functional, organism-based; settings: time 1.0 weeks
[2] = Toxicity in BALB/c mouse assessed as toxic effects at 10 to 50 mg/kg, po for 5 days a week for 2 weeks; type: organism-based; settings: in vivo, 336 h, dose 10-50 mg/kg
Summary of the method: (§1)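 Female BALB/c mice, three per dose, received oral doses of 10 mg/kg/day, 5 days a week for 2 weeks. Later mice received 20 or 50 mg/kg. Body weight and general health, including feces, were followed. After cervical dislocation, liver, kidney and spleen were weighed, and liver, kidneys, intestines and spleen were assessed macroscopically.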

[3] = Toxicity in BALB/c mouse assessed as body weight loss at 10 to 50 mg/kg, po for 5 days a week for 2 weeks; type: organism-based; settings: in vivo, 336 h, dose 10-50 mg/kg; summary of the method: as §1
[4] = Toxicity in BALB/c mouse assessed as change in feces consistency at 50 mg/kg, po for 5 days a week for 2 weeks; type: organism-based; settings: in vivo, 336 h; summary of the method: as §1
[5] = Toxicity in BALB/c mouse assessed as macroscopic changes in liver at 10 to 50 mg/kg, po for 5 days a week for 2 weeks; type: organism-based; settings: in vivo, 336 h, dose 10-50 mg/kg; summary of the method: as §1
[6] = Toxicity in BALB/c mouse assessed as macroscopic changes in kidneys at 10 to 50 mg/kg, po for 5 days a week for 2 weeks; type: organism-based; settings: in vivo, 336 h, dose 10-50 mg/kg; summary of the method: as §1
[7] = Toxicity in BALB/c mouse assessed as macroscopic changes in intestines at 10 to 50 mg/kg, po for 5 days a week for 2 weeks; type: organism-based; settings: in vivo, 336 h, dose 10-50 mg/kg; summary of the method: as §1
[8] = Toxicity in BALB/c mouse assessed as macroscopic changes in spleen at 10 to 50 mg/kg, po for 5 days a week for 2 weeks; type: organism-based; settings: in vivo, 336 h, dose 10-50 mg/kg; summary of the method: as §1
[9] = Toxicity in BALB/c mouse assessed as weight change of liver at 10 to 50 mg/kg, po for 5 days a week for 2 weeks; type: organism-based; settings: in vivo, 336 h, dose 10-50 mg/kg; summary of the method: as §1
[10] = Toxicity in BALB/c mouse assessed as weight change of kidney at 10 to 50 mg/kg, po for 5 days a week for 2 weeks; type: organism-based; settings: in vivo, 336 h, dose 10-50 mg/kg; summary of the method: as §1
[11] = Toxicity in BALB/c mouse assessed as weight change of spleen at 10 to 50 mg/kg, po for 5 days a week for 2 weeks; type: organism-based; settings: in vivo, 336 h, dose 10-50 mg/kg; summary of the method: as §1
[12] = Toxicity in BALB/c mouse assessed as maximum tolerated dose administered orally for 5 days a week; settings: in vivo, route po, time 1 weeks
Summary of the method: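 Female Balb/c mice, three per dose, were dosed per os, starting at 10 mg/kg/day and then at 20 and 50 mg/kg, 5 days a week for 2 weeks. Body weight and general health were followed. At autopsy, liver, kidney and spleen were weighed and examined macroscopically.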

[13] = Toxicity in BALB/c mouse allografted with mouse 67NR cells assessed as enlarged liver at 50 mg/kg, po for 5 days a week; type: organism-based; settings: in vivo, 168 h, time 1 weeks
[14] = Toxicity in BALB/c mouse allografted with mouse 67NR cells assessed as decrease in spleen weight at 50 mg/kg, po for 5 days a week; type: organism-based; settings: in vivo, 168 h, time 1 weeks
[15] = Toxicity in BALB/c mouse allografted with mouse 67NR cells assessed as decrease in lymphocyte count at 50 mg/kg, po for 5 days a week; type: organism-based; settings: in vivo, 168 h, time 1 weeks
[16] = Toxicity in BALB/c mouse allografted with mouse 67NR cells assessed as increase in monocyte count at 50 mg/kg, po for 5 days a week; type: organism-based; settings: in vivo, 168 h, time 1 weeks
[17] = Toxicity in BALB/c mouse allografted with mouse 67NR cells assessed as increase in granulocyte count at 50 mg/kg, po for 5 days a week; type: organism-based; settings: in vivo, 168 h, time 1 weeks
[18] = Toxicity in BALB/c mouse allografted with mouse 67NR cells assessed as effect on hemoglobin levels at 50 mg/kg, po for 5 days a week; type: organism-based; settings: in vivo, 168 h, time 1 weeks
[19] = Toxicity in BALB/c mouse allografted with mouse 67NR cells assessed as effect on hematocrit levels at 50 mg/kg, po for 5 days a week; type: organism-based; settings: in vivo, 168 h, time 1 weeks
[20] = Toxicity in BALB/c mouse allografted with mouse 67NR cells assessed as increase in blood urea levels at 50 mg/kg, po for 5 days a week; type: organism-based; settings: in vivo, 168 h, time 1 weeks
[21] = (§2) In vivo inhibition of STS in BALB/c mouse allografted with mouse 67NR cells assessed as residual enzyme activity in tumor lysates using [3H]E1S as substrate at 50 mg/kg, po for 5 days a week followed by incubation of tumor lysates with [3H]E1S for 3 hrs by radioisotope enzymatic assay (reference value: 100%); type: functional, Neoplasm; settings: time 1 weeks
[22] = as §2, with “in liver” for “in tumor”; type: functional; settings: time 1 weeks
[23] = molecular target: T1, Steryl-sulfatase (Homo sapiens) (UniProt P08842); assay: Inhibition of STS in human MCF7 cells assessed as residual enzyme activity using [3H]E1S as substrate at 100 nM incubated for 20 hrs by radioisotope cellular assay relative to control; type: cell-based
T1 sequence (whole entry): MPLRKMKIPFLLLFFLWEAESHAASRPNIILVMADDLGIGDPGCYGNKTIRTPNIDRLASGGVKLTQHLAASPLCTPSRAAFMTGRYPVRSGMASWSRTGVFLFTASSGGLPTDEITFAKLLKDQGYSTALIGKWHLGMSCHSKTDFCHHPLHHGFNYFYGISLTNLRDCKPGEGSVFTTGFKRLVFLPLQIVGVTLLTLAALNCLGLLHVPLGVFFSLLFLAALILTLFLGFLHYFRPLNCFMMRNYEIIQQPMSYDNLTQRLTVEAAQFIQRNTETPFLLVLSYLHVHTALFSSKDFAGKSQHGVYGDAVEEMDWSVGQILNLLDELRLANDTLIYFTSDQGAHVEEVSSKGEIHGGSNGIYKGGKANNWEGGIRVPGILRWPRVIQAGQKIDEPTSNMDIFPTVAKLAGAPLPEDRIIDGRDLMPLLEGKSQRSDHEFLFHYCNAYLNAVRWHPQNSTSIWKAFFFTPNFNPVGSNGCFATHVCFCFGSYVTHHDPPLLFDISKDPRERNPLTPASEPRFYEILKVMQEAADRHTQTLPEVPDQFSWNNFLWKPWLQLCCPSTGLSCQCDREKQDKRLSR
Summary of the method: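 MCF-7 cells were grown in DMEM with 10% FBS to 80% confluence, then seeded at 1 × 10⁵ cells/well. Cells were incubated 20 h at 37 °C, 5% CO₂, in serum-free medium with [³H]E1S (3 nM, 4 × 10⁴ Bq), with or without inhibitor at 100, 10 or 1 nM. The hydrolysis product in the collected medium was extracted into toluene and counted by scintillation. Run in triplicate.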

[24] = Antitumor activity against mouse 67NR cells allografted in BALB/c mouse assessed as tumor growth inhibition at 50 mg/kg, po for 5 days a week and measured 3 times a week relative to control; type: functional; settings: 168 h, time 1 weeks, read-out: TGI
Summary of the method: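 Female BALB/c mice, 7–8 weeks old, received 1.5 × 10⁵ 67NR cells in 0.05 mL Hanks fluid into the mammary fat pad. At about 50 mm³ average tumor volume, mice were randomized to six groups of nine. Dosing was 50 mg/kg b.w. orally, 5 days a week, for 17 days of observation. Tumor volume was measured three times weekly. TGI was calculated from tumor volume versus the control group, using one-way ANOVA with Dunnett test.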

[25] = Toxicity in BALB/c mouse allografted with mouse 67NR cells assessed as body weight loss at 50 mg/kg, po for 5 days a week and measured 3 times a week relative to control; type: organism-based; settings: in vivo, 168 h, time 1 weeks
[26] = Toxicity in BALB/c mouse allografted with mouse 67NR cells assessed as increase in alanine aminotransferase levels in plasma at 50 mg/kg, po for 5 days a week; type: organism-based; settings: in vivo, 168 h, time 1 weeks
[27] = Toxicity in BALB/c mouse allografted with mouse 67NR cells assessed as increase in aspartate aminotransferase levels in plasma at 50 mg/kg, po for 5 days a week; type: organism-based; settings: in vivo, 168 h, time 1 weeks
Steryl-sulfatase = molecular target: T2, Steryl-sulfatase (Homo sapiens, UniProt P08842); assay: Inhibition of human placental STS using [3H]E1S as substrate incubated for 3 hrs by radioisotope enzymatic assay; type: tissue-based, Placenta
T2 sequence (P08842 whole entry): T1 sequence (whole entry)
Summary of the method: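 Purified placental STS, 5 U (1 U hydrolyses 100 μM NPS in 1 h at 37 °C), incubated with [3H]E1S (3 nM, 4 × 10⁴ Bq) and inhibitor in 20 mM Tris-HCl pH 7.4 for 3 h at 37 °C. The hydrolysis product was extracted into toluene and counted. Results are expressed as residual STS activity (%) from triplicate runs.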

Compound	Activity [1]	inhibition (Mus musculus)	Activity [2]	Activity [3]	Activity [4]	Activity [5]	Activity [6]	Activity [7]	Activity [8]	Activity [9]	Activity [10]	Activity [11]	MTD at 168 h [12] [mg/kg]	Activity [13]	Activity [14]	Activity [15]	Activity [16]	Activity [17]	Activity [18]	Activity [19]	further results
NS(=O)(=O)Oc1ccc(-c2cn(-c3cccc(Cl)c3)nn2)cc1	Non-Toxic	Active	Non-Toxic	Non-Toxic	Toxic	Non-Toxic	Non-Toxic	Non-Toxic	Non-Toxic	Non-Toxic	Non-Toxic	Non-Toxic	50	Non-Toxic	Toxic	Toxic	Toxic	Toxic	Non-Toxic	Non-Toxic	Activity [20]: Toxic; Activity [21]: 5.8%; Activity [22]: 12.1%
NS(=O)(=O)Oc1ccc(-c2cn(-c3ccc(F)cc3C(F)(F)F)nn2)cc1																					Activity [23]: 2.4%
NS(=O)(=O)Oc1ccc(-c2cn(-c3cc(Cl)cc(Cl)c3)nn2)cc1	Non-Toxic	Active	Non-Toxic	Non-Toxic	Toxic	Non-Toxic	Non-Toxic	Non-Toxic	Non-Toxic	Non-Toxic	Non-Toxic	Non-Toxic	50	Toxic	Toxic	Toxic	Toxic	Toxic	Non-Toxic	Non-Toxic	inhibition in vivo at 50 mg/kg [24]: 51%; Activity [20]: Toxic; Activity [21]: 5.1%; Activity [22]: 14.5%
NS(=O)(=O)Oc1ccc(-c2cn(-c3cccc(F)c3)nn2)cc1	Non-Toxic	Active	Non-Toxic	Non-Toxic	Toxic	Non-Toxic	Non-Toxic	Non-Toxic	Non-Toxic	Non-Toxic	Non-Toxic	Non-Toxic	50	Toxic	Toxic	Toxic	Toxic	Toxic	Non-Toxic	Non-Toxic	Activity [25]: 4.5%; Activity [26]: Toxic; Activity [20]: Toxic; Activity [21]: 5.2%; Activity [22]: 13.6%
NS(=O)(=O)Oc1ccc(-c2cn(-c3cccc(C(F)(F)F)c3)nn2)cc1																					Activity [23]: 1.3%
NS(=O)(=O)Oc1ccc(-c2cn(-c3ccc(C(F)(F)F)cc3)nn2)cc1																					Activity [23]: 2.9%
NS(=O)(=O)Oc1ccc(-c2cn(-c3cc(F)cc(F)c3)nn2)cc1	Non-Toxic	Active	Non-Toxic	Non-Toxic	Toxic	Non-Toxic	Non-Toxic	Non-Toxic	Non-Toxic	Non-Toxic	Non-Toxic	Non-Toxic	50	Toxic	Toxic	Toxic	Toxic	Toxic	Non-Toxic	Non-Toxic	Activity [25]: 4.5%; Activity [26]: Toxic; Activity [27]: Toxic; Activity [20]: Toxic; Activity [21]: 1.3%; Activity [22]: 10.1%; IC50 (Steryl-sulfatase): 36.8 nM
